Screening data from PubChem BioAssay.
Sampled rows, rich in hits. Any-hit rate of the full collection: about 1.6%.
Tb MetRS inh – T. brucei MetRS inhibitors, primary screen, biochemical, luminescence; hit rate 0.4% among 360,000; purified T. brucei MetRS, ATP depletion, Kinase-Glo luminescence; methionyl-tRNA synthetase (Trypanosoma brucei brucei); inhibition, % at 11.9 µM; AID 624268, 2012;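 active means inhibition above a per-plate cutoff of the control wells' mean inhibition plus 3 SD, cut at about 5.5% in these data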;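 further: 0% = DMSO wells median and 100% = median of wells with control inhibitor compound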
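Assay system: T. brucei methionyl-tRNA synthetase, purified | Medium: HEPES buffer with MgCl2, KCl, DTT, spermine, BSA, pyrophosphatase | Compound: 11.9 µM single point | Incubation: 15 min enzyme-compound preincubation, 2 h reaction, 10 min detection, 25 °C | Measured by: Kinase-Glo luciferase luminescence reporting remaining unconsumed ATP | Measure: % inhibition normalized to control-well medians | Replication: Singlicate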
NCF1 inh – p47phox/p22phox peptide binding inhibitors, primary screen, biochemical, uHTS, NADPH oxidase regulatory subunit; Neutrophil cytosol factor 1 (Homo sapiens), P14598; fluorescence polarization, 2 h; inhibition, % at 24.7 µM; hit rate 0.53% among 220,000; AID 1274, 2008;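 further: 0% = p47phox with labelled peptide and 100% = labelled peptide alone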
p97 inhibitor – inhibitors of human p97 ATPase, primary screen, biochemical. Transitional endoplasmic reticulum ATPase (Homo sapiens), P55072. inhibition, % at 8 µM. hit rate 0.42% among 220,000. recombinant p97 ATPase, Kinase-Glo ATP luminescence, 3 h; in the data active means inhibition above about 15%;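 further: 0% = DMSO vehicle and 100% = wells lacking enzyme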
14-3-3 Bad inh – inhibitors of 14-3-3 zeta/Bad binding, primary screen, biochemical, TR-FRET, bovine 14-3-3 zeta; 14-3-3 protein zeta/delta (Bos taurus), P63103; TR-FRET 14-3-3zeta/Dy647-pBad peptide displacement, 1 h; inhibition, % at 21.7 µM; hit rate 0.71% among 220,000; AID 781, 2007;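 active means inhibition above about 70%, limit read from the data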;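 further: 0% = full 14-3-3 plus peptide FRET controls and 100% = background without 14-3-3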
Target sequence (P63103 whole entry, looked up): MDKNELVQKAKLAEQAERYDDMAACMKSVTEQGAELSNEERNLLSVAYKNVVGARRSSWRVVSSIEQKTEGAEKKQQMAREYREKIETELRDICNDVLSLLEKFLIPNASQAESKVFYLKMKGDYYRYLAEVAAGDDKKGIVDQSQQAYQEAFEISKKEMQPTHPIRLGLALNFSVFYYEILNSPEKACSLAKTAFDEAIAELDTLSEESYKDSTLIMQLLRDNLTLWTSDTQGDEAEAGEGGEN
UBC9 SUMO inh – inhibitors of in vitro SUMOylation cascade, primary screen, biochemical, HTRF, uHTS. SUMO-conjugating enzyme UBC9 (Homo sapiens), P63279. HTRF SUMOylation assay, SAE1/SAE2 + UBC9. inhibition, % at 35 µM. hit rate 0.36% among 290,000. AID 2006, 2009; in the data active means inhibition above about 50%, passing the limit was not always enough
Target sequence (P63279 whole entry, looked up): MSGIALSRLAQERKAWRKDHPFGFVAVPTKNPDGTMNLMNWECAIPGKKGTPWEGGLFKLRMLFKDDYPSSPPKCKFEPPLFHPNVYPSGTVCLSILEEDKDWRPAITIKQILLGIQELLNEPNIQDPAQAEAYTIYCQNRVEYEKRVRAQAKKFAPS
eIF4E 4G PPI – eIF4E–eIF4G protein interaction inhibitors, primary screen, biochemical, uHTS, TR-FRET, eIF4GI fragment; inhibition, % at 21.7 µM; Eukaryotic translation initiation factor 4E (Mus musculus) + Eukaryotic translation …; hit rate 0.37% among 220,000; TR-FRET eIF4E-eIF4GI(517-606) binding, 2 h;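 further: 0% = full FRET control wells and 100% = background wells lacking eIF4GI fragment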
Tb MetRS conf – T. brucei MetRS inhibitors, confirmation, biochemical, luminescence; T. brucei MetRS enzyme, luminescence (ATP depletion); shares compounds with Tb MetRS inh; hit rate 93% among 1,400; AID 624412, 2012; inhibition, % at 11.9 µM; in the data active means inhibition above about 7%
Jurkat cytotox – Jurkat T cell cytotoxicity, cytotoxicity control for T. brucei MetRS inhibitor project, luminescence, high throughput. AID 624413, 2012. shares compounds with Tb MetRS inh. Jurkat cells viability, ATP luminescence. hit rate 12% among 1,400. inhibition, % at 8.3 µM; in the data active means inhibition above about 15%;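 further: 0% = vehicle and 100% = reference inhibitor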
TbMetRS FP orth – T. brucei MetRS inhibitors, orthogonal assay for T. brucei MetRS inhibitor project, biochemical, fluorescence polarization; inhibition, % at 11.9 µM; shares compounds with Tb MetRS inh; hit rate 44% among 1,400; purified T. brucei MetRS; AID 651607, 2012; in the data active means inhibition above about 17%;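 further: 0% = vehicle wells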
Active calls of the source: *; nt = no result shown.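 How the source made its calls, unless noted: active means inhibition above about 30% (limit read from the data); inactive means the rest.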

SMILES	Tb MetRS inh	NCF1 inh	p97 inhibitor	14-3-3 Bad inh	UBC9 SUMO inh	eIF4E 4G PPI	Tb MetRS conf	Jurkat cytotox	TbMetRS FP orth
O=C(Nc1c(-c2ccc3c(c2)OCO3)[nH][nH]c1=O)c1ccccc1	1.9	nt	nt	nt	nt	nt	nt	nt	nt
COCC(=O)N(Cc1nc2ccccc2c(=O)[nH]1)Cc1cccs1	-0.4	-10.3	5.0	-6.9	13.7	8.6	nt	nt	nt
CCOc1cc(CNc2ccc(O)cc2)cc(Br)c1OCc1ccccc1F	0.1	6.7	8.0	-4.2	46.3	0.4	nt	nt	nt
O=C(NCc1nc2ccccc2[nH]1)C1=C[C@@H](c2ccc3c(c2)OCO3)C[C@@H](OCc2ccc(CO)cc2)O1	nt	-25.9	nt	0.3	1.3	-4.9	nt	nt	nt
O=C(NCc1cc(Cl)cc(Cl)c1)c1ccc2sc([C@H]3C[C@H](O)[C@@H](CO)O3)nc2c1	26.8*	nt	nt	nt	nt	nt	69.0*	7.0	39.3*
O=C(Nc1ccccc1)Nc1nnc(CSCc2ccccc2Cl)s1	11.7*	-25.1	3.3	0.6	23.1	-2.2	61.0*	-1.5	54.6*
C=CCNc1ncnc2c1[nH]c1ccc(C)cc12	11.0*	-19.1	3.0	13.1	2.8	2.3	22.3*	14.0	12.4
Cc1ccc(NC(=O)CN(C)C(=O)COC(=O)c2ccc(Cl)cc2O)cc1	6.8*	nt	nt	nt	nt	nt	64.0*	2.1	38.6*
N=c1n(Cc2ccc(Cl)cc2)c2ccccc2n1CC(O)COc1ccccc1 (centres undefined)	-0.1	0.6	11.6	1.0	-12.4	0.4	nt	nt	nt
Cc1ccc(C)c(C(Nc2ccccc2)c2ccc3ccc(C)nc3c2O)c1 (centres undefined)	-1.4	nt	nt	nt	nt	nt	nt	nt	nt
COc1ccc(OC)c(-n2c(SCC(=O)NCc3ccco3)nnc2-c2c[nH]c3ccccc23)c1	9.5*	-11.4	-4.7	4.9	-4.1	0.5	21.5*	5.5	11.6
CSCCC(C(=O)NCc1ccccc1)n1c(-c2ccc3c(c2)CCO3)nc2ccccc21 (centres undefined)	-0.3	nt	nt	nt	nt	nt	nt	nt	nt
O=C(NCCc1ccc(Cl)cc1)Nc1ccc(Cl)cc1	71.3*	-7.2	-0.5	-0.1	24.3	9.5	68.8*	4.0	54.5*
COc1cccc(-n2c(SC)nnc2-c2c[nH]c3ccccc23)c1	12.5*	-20.5	-6.6	-9.6	1.0	-3.7	22.1*	8.0	13.5
O=C(CNC(=O)c1ccc2c(c1)OCO2)N/N=C(Br)/C=C/c1ccccc1	34.6*	2.2	6.5	8.0	-27.5	1.2	52.4*	29.1*	42.1*
Cc1nc(NCCC(C)C)c2nnn(Cc3ccccc3)c2n1	7.3*	nt	nt	nt	14.9	nt	2.1	2.0	8.5
COc1ccc(CCn2c(C)cc3c(c2=O)C(c2ccc4c(c2)OCO4)C(C#N)=C(N)O3)cc1OC (centres undefined)	15.6*	-13.1	5.7	-5.7	11.8	4.7	3.5	5.0	7.2
COC(=O)[C@]12CCCCC=C1N(CCc1ccc(OC)c(OC)c1)C(=O)[C@H](CC(=O)NCCc1ccccc1OC)C2	-0.3	nt	nt	nt	nt	nt	nt	nt	nt
COc1ccc(S(=O)(=O)NCc2ccc(C(=O)NCCN(C)Cc3ccccc3)cc2)cc1	0.7	nt	nt	nt	nt	nt	nt	nt	nt
Cc1scc(C(=O)N2CCN(S(C)(=O)=O)CC2)c1-c1ccccc1	24.2*	-3.0	6.5	-5.3	1.9	4.3	3.8	2.2	-2.6
COc1ccc2[nH]c(=O)c(CN(C(=O)NC3CCCCC3)C3CCCCC3)cc2c1	7.0*	-8.8	-2.1	11.7	-11.9	2.8	37.2*	17.7*	16.2
